# TAAR1 antag – antagonists of human TAAR1; Q96RJ0; CHO RD-HGA16 TAAR1, Fluo-8 calcium fluorescence, antagonist; inhibition, % at 3 µM; 360,000 compounds, 1.5% hits;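 active = inhibition above a per-plate cutoff, the mean inhibition of test compounds on that plate plus 3 SD, cut at about 49% in these data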;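 note: 0% = DMSO plus EC80 beta-PEA response and 100% = DMSO alone without agonist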
#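 test system = CHO RD-HGA16 cells bearing hTAAR1 | replication = singlicate | controls = DMSO-only wells and EC80 β-PEA-stimulated wells | reagent = EC80 β-phenethylamine stimulus | read-out basis = percent inhibition of PEA-evoked calcium signal, max/basal emission ratio | schedule = seeding 17-24 h prior, 75-min 37 °C, 30-min RT dye loading | signal = kinetic Fluo-8 calcium fluorescence measurement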
# TAAR1 agonist – agonists of human TAAR1; Q96RJ0; CHO RD-HGA16 TAAR1, Fluo-8 calcium fluorescence; vehicle wells 0%, saturating PEA agonist 100%; activation, % at 3 µM; 360,000 compounds, 0.99% hits;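 active = activation above the mean activation of all test compounds in the run plus 3 SD, cut at about 38% in these data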
#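 test system = CHO RD-HGA16 cells carrying human TAAR1 plus Gα16 | schedule = 17-24 h seeding, 75 min 37 °C dye, 30 min RT | compound dosing = 3 µM single concentration | control set = DMSO and PEA EC100 | replicates = n 1 | signal = Fluo-8 fluorescence, 5 s baseline then 140 s kinetic read | measure = percent activation vs PEA EC100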
# Platelet DG rel – modulates dense granule release in human platelets. AID 1663. human platelet-rich plasma, SFLLRN dense granule ATP release, luminescence. 300,000 compounds, 0.22% hits. inhibition, %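 (compounds screened at 7.5 µM in platelet-rich plasma)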;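 active = mean replicate score, as percent of positive control, at or above 50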
# Rce1 inhib – yeast Ras-converting enzyme inhibition. 290,000 compounds, 0.27% hits. calls only. Q03530. yeast membranes, quenched prenylated peptide cleavage fluorescence;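 active = fall in fluorescence gain of 50% or more versus controls, with final raw signal at or below 3038400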;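 note: plate controls were neutral control wells for no effect and wells lacking membranes for full effect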
# VLA-4 inh – inhibition in a human VLA-4 binding assay; P13612; VLA-4 expressing cells, ligand binding flow cytometry; inhibition, % (about 7 µM as worked out from the volumes in the protocol); 330,000 compounds, 0.2% hits; in the data active = inhibition above about 50%
# Target sequence (P13612 whole entry, looked up): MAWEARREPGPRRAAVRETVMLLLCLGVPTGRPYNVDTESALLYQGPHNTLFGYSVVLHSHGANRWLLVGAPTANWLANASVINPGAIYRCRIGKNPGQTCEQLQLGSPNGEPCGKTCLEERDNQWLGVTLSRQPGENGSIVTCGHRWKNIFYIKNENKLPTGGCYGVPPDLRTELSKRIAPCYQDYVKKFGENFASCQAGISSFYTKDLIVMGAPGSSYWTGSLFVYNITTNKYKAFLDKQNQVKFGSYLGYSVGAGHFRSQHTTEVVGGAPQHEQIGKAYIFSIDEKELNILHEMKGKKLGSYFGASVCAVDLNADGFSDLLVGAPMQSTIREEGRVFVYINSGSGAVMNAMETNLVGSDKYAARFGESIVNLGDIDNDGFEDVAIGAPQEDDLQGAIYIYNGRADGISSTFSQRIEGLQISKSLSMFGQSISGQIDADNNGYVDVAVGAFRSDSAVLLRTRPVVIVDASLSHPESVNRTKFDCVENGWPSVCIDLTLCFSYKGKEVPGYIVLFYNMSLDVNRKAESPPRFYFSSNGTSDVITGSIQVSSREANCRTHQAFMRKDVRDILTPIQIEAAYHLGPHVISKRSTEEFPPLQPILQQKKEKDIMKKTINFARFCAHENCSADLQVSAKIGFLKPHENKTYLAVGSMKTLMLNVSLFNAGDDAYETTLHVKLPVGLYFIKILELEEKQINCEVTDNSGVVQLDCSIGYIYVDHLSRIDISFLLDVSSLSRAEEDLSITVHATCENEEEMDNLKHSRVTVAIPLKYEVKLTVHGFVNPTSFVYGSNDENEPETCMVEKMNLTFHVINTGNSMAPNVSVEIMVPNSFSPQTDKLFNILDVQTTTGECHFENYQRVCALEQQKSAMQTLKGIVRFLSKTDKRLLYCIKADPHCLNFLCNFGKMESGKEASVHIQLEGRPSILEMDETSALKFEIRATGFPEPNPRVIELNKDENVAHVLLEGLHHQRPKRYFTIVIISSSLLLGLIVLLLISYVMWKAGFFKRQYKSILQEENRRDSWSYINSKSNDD
# TAAR1 ag confirm – confirmation of human TAAR1 agonists. 2,400 compounds, 82% hits. CHO RD-HGA16 TAAR1, Fluo-8 calcium fluorescence; scaled: DMSO 0%, maximal phenethylamine 100%. activation, % at 3 µM. shares compounds with TAAR1 agonist. AID 651783;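 active = activation above a cutoff set at the run's mean compound activation plus 3 SD, cut at about 39% in these data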
# Ga16 ag counter – nonselective agonism, TAAR1 counter-screen | shares compounds with TAAR1 agonist | CHO-Ga16 parental, Fluo-8 calcium fluorescence; normalized to maximal ATP response, DMSO zero | activation, % at 3 µM | 2,400 compounds, 50% hits | AID 651787;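 active = activation above the run cutoff, the mean activation over all tested wells plus 3 SD, cut at about 12% in these data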;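 note: 0% = DMSO wells and 100% = maximal ATP response on the peak over basal ratio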
# TAAR1 desensitize – counter-screen for human TAAR1 agonists: agonists that desensitize TAAR1; AID 651951; 2,400 compounds, 46% hits; shares compounds with TAAR1 agonist; inhibition, % at 3 µM; CHO RD-HGA16 hTAAR1, Fluo-8 calcium, beta-PEA response inhibition;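 active = inhibition above the run cutoff, the mean inhibition of all test compounds plus 3 SD, cut at about 49% in these data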;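 note: beta-PEA stimulus applied at its EC80; loss of beta-PEA calcium signal after compound pretreatment read as receptor desensitization; 0% = DMSO with beta-PEA at EC80 and 100% = DMSO alone without agonist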
# Ga16 nonsel ant – nonselective Ga16 antagonism, counter-screen; inhibition, % at 3 µM; 2,400 compounds, 39% hits; AID 651952; CHO-Ga16 ATP-induced calcium, Fluo-8 fluorescence; shares compounds with TAAR1 agonist;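 active = inhibition above the plate's mean compound inhibition plus 3 SD, computed per plate, cut at about 22% in these data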;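 note: 0% = EC80 ATP with DMSO and 100% = DMSO wells without ATP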
# An asterisk follows results filed as active; i = inactive; · = not tested or not shown; ! = not confirmed by another sample. Most compounds without a hit are left out; they make up all but 2.6% or so of the library.
SMILES,TAAR1 antag,TAAR1 agonist,Platelet DG rel,Rce1 inhib,VLA-4 inh,TAAR1 ag confirm,Ga16 ag counter,TAAR1 desensitize,Ga16 nonsel ant
O=C(NNC(=S)NC(=O)C12CC3CC(CC(C3)C1)C2)c1ccncc1,93*,155*,-11,i,-6,122*,103*,72*,55*
Cc1ccc(-c2noc(CCC(=O)Nc3ccc4c(c3)OCO4)n2)cc1,80*,83*,1,i,-1,3,6,14,24*
CCCOc1ccc(-c2c(C(=O)N/N=C/c3ccccc3)nnn2-c2nonc2N)cc1,-46,0,10,i,-7,·,·,·,·
O=C(NNC(=O)c1ccc(Cl)c(Cl)c1)c1cccnc1,-34,5,-3,·,8,·,·,·,·
O=C(NCCc1ccccc1)C(=O)NCCC1CCCCN1S(=O)(=O)c1ccccc1 (stereo not drawn),1,19,0,i,34,·,·,·,·
N#C/C(=C\c1ccc(N2CCCCC2)o1)C(=O)Nc1cccc(Br)c1,101*,189*,4,i,-249,93*,143*,87*,90*
Cc1ccc(-c2nn(-c3ccccc3)cc2CSC(=N)N)cc1,10,76*,-1,i,21,84*,27*,47,25*
Cc1cc(C(=O)CN2C(=O)C(=O)N(C3CCCC3)C2=O)c(C)n1CCc1ccccc1,28,49*,·,·,·,80*,1,55*,15
O=[N+]([O-])c1cc(S(=O)(=O)Nc2cccc(C(F)(F)F)c2)ccc1-n1nnc2ccccc21,9,4,-5,i,-3,·,·,·,·
COc1cccc(CN(C)CC(=O)Nc2ccccc2C(C)C)c1,-45,-1,5,i,7,·,·,·,·
O=C(Nc1ccc2c(c1)CCCN2C(=O)c1cccs1)c1ccccc1,48,7,6,i,6,·,·,·,·
O=C(NCCc1ccccc1)C1CCCN(S(=O)(=O)c2cccc3nsnc23)C1 (stereo not drawn),72*,97*,-17,i,9,85*,6,91*,15
Cc1ccc(CN2CCNC(=O)C2CC(=O)N(C)CCc2ccccc2)cc1 (stereo not drawn),-11,59*,2,i,-15,78*,0,37,0
CS(=O)(=O)c1cccc(NC(=O)c2ccc(Cl)c(Cl)c2)c1,26,88*,-3,i,16,60*,43*,48,28*
NC1=NC(=O)NC1(c1ccccc1)c1ccccc1,-8,1,·,·,·,·,·,·,·
CC(C)C[C@H](NS(=O)(=O)c1ccc(F)cc1F)C(=O)N1CCC[C@H]1C(=O)NCc1ccccc1,1,0,·,·,·,·,·,·,·
COc1ccccc1CC(=O)NCCc1ccccc1,15,69*,·,i,16,85*,2,77*,5
O=C(c1ccccc1)c1ccc2ccccc2c1,-6,2,·,·,·,·,·,·,·
C[N+](C)(CCOc1ccccc1)Cc1ccccc1 (tested in a mixture with another compound),-21,5,1,i,-13,·,·,·,·
COc1cccc(C(NC(C)=O)c2nc(-c3ccc(N(C)C)cc3)cs2)c1 (stereo not drawn),-1,3,·,·,·,·,·,·,·
Cc1cccc(C(=O)NC(=S)NNC(=O)COc2c(C)cccc2C)c1,90*,126*,1,i,13,143*,119*,96*,63*
FC(F)(F)c1cc(CCN2CCNC[C@@H]2Cc2ccccc2)cc(C(F)(F)F)c1,-1,57*,0,i,45,58*,17*,33,18
Cc1cc(NC(=O)CSc2nc(-c3ccco3)cc(C(F)(F)F)n2)no1,18,44*,-3,·,15,-1,5,3,11
COc1ccc(C(=O)NC(=S)NNC(=O)c2ccccc2C)cc1,92*,170*,10,·,3,143*,105*,98*,75*
CCn1c(=O)c([N+](=O)[O-])c(N2CCN(Cc3ccc4c(c3)OCO4)CC2)c2ccccc21,-35,-2,-26,·,0,·,·,·,·
CCC1CCc2sc(C(=O)NCC(c3ccc(OC)cc3)N3CCCC3)cc2C1 (stereo not drawn),-22,46*,2,i,5,42*,5,20,16
Cc1cc2c(c(=O)n1Cc1ccccn1)C(C(C)C)C(C#N)=C(N)O2 (stereo not drawn),6,2,-4,i,15,·,·,·,·
Cc1c(C(=O)Nc2cccc(Oc3ccccc3)c2)sc(=O)n1Cc1ccc(F)cc1,9,1,·,·,·,·,·,·,·
